{"source": "ChEMBL document CHEMBL1649127", "about": "“In vivo and in vitro efficacy of amodiaquine monotherapy for treatment of infection by chloroquine-resistant Plasmodium vivax” (Antimicrob Agents Chemother, 2009)", "key": {"Plasmodium vivax [1]": {"test_system": "Plasmodium vivax", "assay": "Antimalarial activity against chloroquine-resistant Plasmodium vivax by Giemsa staining", "type": "functional, organism-based", "procedure,_shortened": "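Ex vivo P. vivax isolates came from clinic outpatients with parasitemia >5,000 μl−1 and were tested with a modified WHO microtest. Incubation ran until the drug-free control reached ≥40% schizonts. Giemsa-stained thick smears from each well were read for schizonts per 200 asexual parasites and normalized to control. IC50 was derived by nonlinear regression.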"}, "Plasmodium vivax [2]": {"test_system": "Plasmodium vivax", "assay": "Antimalarial activity against chloroquine-Resistant Plasmodium vivax infected in human assessed as parasite recurrence rate at total dose of 30 mg/kg administered as three daily doses measured on day 28 post dose", "type": "functional", "procedure,_shortened": "(§1)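 Oral amodiaquine 30 mg base/kg total, given as three daily doses. For children, the tablet was crushed and given as a suspension in water. Primaquine […] for 14 days was withheld until day 28 if there was no G6PD deficiency.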"}, "Plasmodium vivax [3]": {"test_system": "Plasmodium vivax", "assay": "Antimalarial activity against chloroquine-resistant Plasmodium vivax infected in human assessed as clearance of peripheral parasitemia at total dose of 30 mg/kg administered as three daily doses measured within 24 hrs post dose", "type": "functional", "procedure,_shortened": "as §1"}, "Homo sapiens [4]": {"test_system": "Homo sapiens", "assay": "Toxicity in patient infected with chloroquine-resistant Plasmodium vivax assessed as occurrence of anemia at total dose of 30 mg/kg administered as three daily doses measured 7 days post dose", "type": "organism-based", "parameters": "dose 30 mg/kg", "conditions": "in vivo, 168 h", "procedure,_shortened": "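Patients received oral amodiaquine 30 mg base/kg split over three daily doses, with 60-min observation after each dose. Children were given crushed tablet in water. Anemia was defined as hemoglobin <10 g/dl. Primaquine was deferred to day 28.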"}, "Homo sapiens [5]": {"test_system": "Homo sapiens", "assay": "Toxicity in human infected with chloroquine-Resistant Plasmodium vivax assessed as occurrence of nausea at total dose of 30 mg/kg administered as three daily doses", "type": "organism-based", "parameters": "dose 30 mg/kg", "conditions": "in vivo", "procedure,_shortened": "as §1"}, "Homo sapiens [6]": {"test_system": "Homo sapiens", "assay": "Toxicity in patient infected with chloroquine-resistant Plasmodium vivax assessed as occurrence of anemia at total dose of 30 mg/kg administered as three daily doses measured 28 days post dose", "conditions": "in vivo, 672 h"}, "Plasmodium vivax [7]": {"test_system": "Plasmodium vivax", "assay": "Antimalarial activity against chloroquine-resistant Plasmodium vivax infected in human assessed as clearance of peripheral parasitemia at total dose of 30 mg/kg administered as three daily doses measured 48 hrs post dose", "type": "functional", "procedure,_shortened": "as §1"}, "Homo sapiens [8]": {"test_system": "Homo sapiens", "assay": "Toxicity in patient infected with chloroquine-resistant Plasmodium vivax assessed as occurrence of vomiting at total dose of 30 mg/kg administered as three daily doses measured […]", "type": "organism-based", "parameters": "dose 30 mg/kg", "conditions": "in vivo", "procedure,_shortened": "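Three daily oral doses of amodiaquine, 30 mg base/kg total, were given under observation for 60 min. Patients who vomited were withdrawn and retreated with oral quinine. Children received crushed tablet suspended in water.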"}}, "note": "pIC50: −log10 of the molar value."}
{"smiles": "OC(c1cc(C(F)(F)F)nc2c(C(F)(F)F)cccc12)C1CCCCN1", "note": "(stereo not drawn) [MEFLOQUINE]", "values": [{"measurement": "pIC50", "setting": "Plasmodium vivax [1]", "result": 8.09}]}
{"smiles": "CCN(CC)CCCC(C)Nc1ccnc2cc(Cl)ccc12", "note": "(stereo not drawn) [CHLOROQUINE]", "values": [{"measurement": "pIC50", "setting": "Plasmodium vivax [1]", "result": 7.28}]}
{"smiles": "Clc1ccc2c(N3CCN(CCCN4CCN(c5ccnc6cc(Cl)ccc56)CC4)CC3)ccnc2c1", "note": "[PIPERAQUINE]", "values": [{"measurement": "pIC50", "setting": "Plasmodium vivax [1]", "result": 7.76}]}
{"smiles": "CCCCN(CCCC)CC(O)c1cc(Cl)cc2c1-c1ccc(Cl)cc1/C2=C/c1ccc(Cl)cc1", "note": "(stereo not drawn) [LUMEFANTRINE]", "values": [{"measurement": "pIC50", "setting": "Plasmodium vivax [1]", "result": 7.80}]}
{"smiles": "CCN(CC)Cc1cc(Nc2ccnc3cc(Cl)ccc23)ccc1O.Cl", "values": [{"measurement": "Activity", "setting": "Plasmodium vivax [2]", "result": 22.8, "unit": "%"}, {"measurement": "Activity", "setting": "Plasmodium vivax [3]", "result": 52, "unit": "%"}, {"measurement": "pIC50", "setting": "Plasmodium vivax [1]", "result": 7.95}, {"measurement": "Activity", "setting": "Homo sapiens [4]", "result": 30, "unit": "%"}, {"measurement": "Activity", "setting": "Homo sapiens [5]", "result": 4.5, "unit": "%"}, {"measurement": "Activity", "setting": "Homo sapiens [6]", "result": "Non-toxic"}, {"measurement": "Activity", "setting": "Plasmodium vivax [7]", "result": 91, "unit": "%"}, {"measurement": "Activity", "setting": "Homo sapiens [8]", "result": 4.6, "unit": "%"}]}
{"smiles": "C[C@H]1[C@H](OC(=O)CCC(=O)O)O[C@@H]2O[C@@]3(C)CC[C@H]4[C@H](C)CC[C@@H]1[C@@]24OO3", "note": "[ARTESUNATE]", "values": [{"measurement": "pIC50", "setting": "Plasmodium vivax [1]", "result": 8.89}]}
